Calls of active or inactive are those of the source. No cut-off for these calls is given here.
Tests used:
[1] = system: Rattus norvegicus; experiment: Inhibition of sEH-P in Sprague-Dawley rat assessed as effect on ratio of sn1-18:2 LPA to corresponding monoacylglycerol species in plasma at 30 mg/kg, po after 8 hrs by LC-MS/MS analysis; format: functional, organism-based
Procedure, shortened: (§1)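 Male Sprague-Dawley rats given a single oral dose of 30 mg/kg or vehicle (n = 3 per group). Plasma collected 8 h later. Epoxy fatty acid/diol ratios and LPA/corresponding MAG ratios quantified by LC−MS/MS.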

[2] = Half life in Sprague-Dawley rat at 30 mg/kg, po monitored over 8 hrs by LC-MS analysis; format: ADME, organism-based; details: in vivo
Procedure, shortened: (§2)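 Male Sprague-Dawley rats (n = 3) given a single oral dose of 30 mg/kg. Plasma compound concentration followed over 8 h. Cmax and half-life derived from the plasma concentration–time profile.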

[3] = system: Rattus norvegicus; experiment: Inhibition of sEH-P in Sprague-Dawley rat assessed as effect on ratio of sn1-18:1 LPA to corresponding monoacylglycerol species in plasma at 30 mg/kg, po after 8 hrs by LC-MS/MS analysis; format: functional, organism-based; procedure, shortened: as §1
[4] = biological target: T1, Bifunctional epoxide hydrolase 2 (Homo sapiens, UniProt P34913); experiment: Inhibition of hexa-His-tagged human soluble epoxide hydrolase C-terminal hydrolase domain expressed in Escherichia coli BL21(DE3) pre-incubated for 30 mins before PHOME substrate addition by fluorescence based assay
T1 sequence (P34913 whole entry): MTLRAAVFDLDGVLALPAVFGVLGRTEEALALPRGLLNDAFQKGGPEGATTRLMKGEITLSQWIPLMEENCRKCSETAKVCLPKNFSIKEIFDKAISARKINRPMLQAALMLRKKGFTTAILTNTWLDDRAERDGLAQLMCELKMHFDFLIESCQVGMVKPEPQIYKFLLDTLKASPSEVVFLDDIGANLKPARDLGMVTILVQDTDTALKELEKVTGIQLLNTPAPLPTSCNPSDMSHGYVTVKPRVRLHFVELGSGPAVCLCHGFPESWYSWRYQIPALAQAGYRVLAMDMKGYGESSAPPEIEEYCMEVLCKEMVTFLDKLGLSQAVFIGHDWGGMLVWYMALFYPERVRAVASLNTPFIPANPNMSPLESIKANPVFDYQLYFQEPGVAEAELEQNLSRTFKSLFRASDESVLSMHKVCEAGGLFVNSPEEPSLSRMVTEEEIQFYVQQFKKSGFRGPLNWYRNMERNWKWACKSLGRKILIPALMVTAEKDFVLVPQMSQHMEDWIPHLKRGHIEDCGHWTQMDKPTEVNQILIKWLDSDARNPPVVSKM

[5] = Cmax in Sprague-Dawley rat at 30 mg/kg, po monitored over 8 hrs by LC-MS analysis; format: ADME, organism-based; set-up: dose 30 mg/kg, route oral; details: in vivo; procedure, shortened: as §2
[6] = Competitive inhibition of hexa-His-tagged human soluble epoxide hydrolase N-terminal phosphatase domain expressed in Escherichia coli BL21(DE3) pre-incubated for 30 mins before DiFMUP substrate addition by fluorescence based assay
[7] = Binding affinity to hexa-His-tagged human soluble epoxide hydrolase N-terminal phosphatase domain expressed in Escherichia coli BL21(DE3) by ITC assay
Procedure, shortened: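 Inverse-mode ITC with 185 μM freshly prepared sEH-P in the syringe and inhibitor in the cell. Both in 50 mM acetate, 10 mM MgCl2, 5% glycerol, pH 5.75 with 2% DMSO. Run at 25 °C, 350 rpm stirring, 20−25 injections of 8−10 μL, 200 s spacing. Inhibitor concentration chosen to optimize curve shape. Heats fitted to a single-site model.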

[8] = system: Rattus norvegicus; experiment: Inhibition of sEH-P in Sprague-Dawley rat assessed as effect on ratio of sn1-20:4 LPA to corresponding monoacylglycerol species in plasma at 30 mg/kg, po after 8 hrs by LC-MS/MS analysis; format: functional, organism-based; procedure, shortened: as §1
[9] = organism: Homo sapiens
[10] = biological target: T1, Bifunctional epoxide hydrolase 2; experiment: Competitive inhibition of full length human soluble epoxide hydrolase pre-incubated for 30 mins before DiFMUP substrate addition by fluorescence based assay
[11] = biological target: T2, Bifunctional epoxide hydrolase 2 (Homo sapiens) (UniProt P34913); experiment: Induction of stabilization of hexa-His-tagged human soluble epoxide hydrolase C-terminal hydrolase domain expressed in Escherichia coli BL21(DE3) at 50 uM by differential scanning fluorimetry
T2 sequence (whole entry): T1 sequence (P34913 whole entry)

[12] = system: Rattus norvegicus; experiment: Inhibition of sEH-H in Sprague-Dawley rat assessed as effect on ratio of 12,13-EpOME to 12,13-DiHOME in plasma at 30 mg/kg, po after 8 hrs by LC-MS/MS analysis; format: functional, organism-based; procedure, shortened: as §1
[13] = system: Rattus norvegicus; experiment: Inhibition of sEH-H in Sprague-Dawley rat assessed as effect on ratio of 14,15-EET to 14,15-DHET in plasma at 30 mg/kg, po after 8 hrs by LC-MS/MS analysis; format: functional, organism-based; procedure, shortened: as §1
[14] = system: Rattus norvegicus; experiment: Inhibition of sEH-H in Sprague-Dawley rat assessed as effect on ratio of 19,20-EpDPA […] in plasma at 30 mg/kg, po after 8 hrs by LC-MS/MS analysis; format: functional, organism-based; procedure, shortened: as §1
[15] = biological target: Prostaglandin G/H synthase 1 (Homo sapiens, UniProt P23219); experiment: Inhibition of COX1 in A23187-stimulated human platelets assessed as reduction in TXA2 production
Prostaglandin G/H synthase 1, sequence (P23219 whole entry): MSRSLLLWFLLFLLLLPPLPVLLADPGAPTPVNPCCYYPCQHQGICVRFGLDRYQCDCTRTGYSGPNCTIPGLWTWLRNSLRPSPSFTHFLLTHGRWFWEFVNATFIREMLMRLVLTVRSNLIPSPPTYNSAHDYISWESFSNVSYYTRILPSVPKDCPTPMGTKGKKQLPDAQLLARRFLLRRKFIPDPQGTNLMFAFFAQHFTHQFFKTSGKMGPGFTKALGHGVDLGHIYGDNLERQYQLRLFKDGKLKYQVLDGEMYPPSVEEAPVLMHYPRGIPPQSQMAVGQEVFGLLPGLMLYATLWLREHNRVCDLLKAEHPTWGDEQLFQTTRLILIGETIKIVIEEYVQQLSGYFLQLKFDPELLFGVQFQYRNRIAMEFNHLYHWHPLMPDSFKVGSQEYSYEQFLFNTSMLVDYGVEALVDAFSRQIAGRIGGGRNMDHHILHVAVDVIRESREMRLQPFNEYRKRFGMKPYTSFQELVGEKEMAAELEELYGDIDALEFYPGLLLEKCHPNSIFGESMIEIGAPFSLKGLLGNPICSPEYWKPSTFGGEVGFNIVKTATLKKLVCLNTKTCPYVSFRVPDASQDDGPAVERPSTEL
Procedure, shortened: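 Washed human platelets preincubated with increasing compound concentrations, then challenged with calcium ionophore A23187. TXB2 (stable TXA2 metabolite) in supernatant quantified by LC−MS/MS with TXB2-d4 internal standard.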

[16] = biological target: T1, Bifunctional epoxide hydrolase 2; experiment: Inhibition of phosphatase activity of full length human soluble epoxide hydrolase pre-incubated for 30 mins before FDP substrate addition by fluorescence based assay
[17] = biological target: T1, Bifunctional epoxide hydrolase 2; experiment: Inhibition of hydrolase activity of full length human soluble epoxide hydrolase pre-incubated for 30 mins before PHOME substrate addition by fluorescence based assay
Procedure, shortened: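 Hydrolase assay with 0.1 μM full-length enzyme in Bis-Tris pH 7 containing 0.1 mg/mL BSA and 0.01% Triton X-100. Reaction started with PHOME (50 μM final). Triplicates.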

O=C(O)CCCc1nc(-c2ccc(Cl)c(Cl)c2)c(-c2ccccc2)o1
inhibition [1]: Active | t1/2 [2]: 7 h | inhibition [3]: Active | IC50 [4]: 12 µM | Cmax [5]: 128 µM | Ki [6]: 0.05 µM | Kd [7]: 0.3 µM | inhibition [8]: Active | ΔTm [9]: 6.6 °C | Ki [10]: 4.8 µM | Activity [11]: inactive | inhibition [12]: inactive | inhibition [13]: inactive | inhibition [14]: inactive | IC50 [15]: 1.2 µM

O=C(O)CCc1nc(-c2ccccc2)c(-c2ccccc2)o1 [OXAPROZIN]
IC50 [16]: 70 µM | IC50 [17]: > 300 µM

Reference: ChEMBL document CHEMBL4414562, “Discovery of the First in Vivo Active Inhibitors of the Soluble Epoxide Hydrolase Phosphatase Domain” (J Med Chem, 2019)
